In paper PMC3889329 (Diabetes Therapy, 2013):

Experiments:
[1] = system: patients with type 2 diabetes mellitus; test: Oral glucose tolerance test, glucose AUEC1-5; format: in vivo, human; conditions: for Glucose AUEC1–5, change from baseline to day 9: baseline day −1
Summary of the method: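 For the OGTT, 75 g glucose solution was given after an overnight fast on days −1, 1 and 9, with the test compound or placebo given orally once daily. Glucose AUEC was calculated over 1–5 h after OGTT. Change is from baseline on day −1. Patients were randomized 3:1 to active or placebo per dose group. Analysis was descriptive.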

SGLT1 = conditions: in vitro; cited from earlier work
[2] = Pharmacokinetics in plasma and urine; format: in vivo, human
Summary of the method: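 Plasma was sampled pre-dose on days −2, −1, 1, 2, 3 and 5–9, up to 48 h after the day 1 single dose and up to 72 h after the day 9 dose. Urine was collected on days 1 and 9. Analysis was by HPLC–MS/MS (LLOQ 1.11 nmol/L plasma, 4.44 nmol/L urine). AUC used linear-up/log-down trapezoids. Steady state was assessed from day 5–9 troughs with a log-scale repeated-measures model. n = 36.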

[3] = system: patients with type 2 diabetes mellitus; test: Urinary glucose excretion; format: in vivo, human; conditions: day 1
Summary of the method: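 All urine was collected over 24 h on days −2, −1, 1, 8 and 9, extended to 48 h after day 1 and 72 h after day 9. Ae0–24 was measured after a single dose with OGTT (75 g glucose, day 1) and after multiple daily doses, fasting (day 8) or with OGTT (day 9). Results are mean (SD) for the treated set.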

[4] = system: patients with type 2 diabetes mellitus; test: Laboratory electrolyte and lipid measurements; format: in vivo, human; conditions: normalized to a standard reference range
[5] = system: patients with type 2 diabetes mellitus; test: Fasting plasma glucose; format: in vivo, human; conditions: day 10, 1 day after the last dose
Summary of the method: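 Fasting plasma glucose was measured after a 10 h overnight fast. Dosing was oral, once daily with 240 mL water: a single dose on day 1, none on day 2, then daily on days 3–9. Patients were randomized 3:1 to test compound or placebo within each dose group (2.5, 10, 25, 100 mg; n = 12 per group). Descriptive statistics used the treated set (n = 48).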

[6] = system: patients with type 2 diabetes mellitus; test: Safety and tolerability; format: in vivo, human; conditions: for Diarrhea / Headache / Hypoglycemia / Patients with any AE / Pruritus: N = 9
Summary of the method: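 This was a double-blind, multiple rising dose trial with patients randomized 3:1 to active or placebo per dose group. Oral dosing was once daily: a single dose on day 1, then days 3–9. Adverse events were recorded, and relatedness was investigator-defined. Hypoglycemia was defined as blood glucose <3.5 mmol/L. An end-of-study examination was done on days 15–21. Analysis was descriptive, randomized set (n = 48).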

SGLT2 = conditions: in vitro, cited from earlier work
[7] = system: patients with type 2 diabetes mellitus; test: Weighted mean daily glucose; format: in vivo, human; conditions: for Mean MDG, mean (least squares) change from baseline to day 8: baseline day −2
Summary of the method: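 Eight-point weighted mean daily glucose was calculated as the 24 h glucose AUEC0–24 divided by 24 h. It was measured under standardized meals without OGTT on day −2 (baseline) and day 8, after multiple once-daily oral doses. Change from baseline is given as least squares means. Analysis used the treated set.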

Structure (SMILES): OC[C@H]1O[C@@H](c2ccc(Cl)c(Cc3ccc(O[C@H]4CCOC4)cc3)c2)[C@H](O)[C@@H](O)[C@@H]1O [Empagliflozin]
- Mean (SD) glucose AUEC1–5, Day 9 ([1]; 2.5 mg qd, after OGTT): 713 (216) mg h/dL
- Glucose AUEC1–5, change from baseline to day 9 ([1]; 2.5 mg qd, after OGTT): 23.1%
- Glucose AUEC1–5, change from baseline to day 9 ([1]; 10 mg qd, after OGTT): 27.5%
- Mean (SD) glucose AUEC1–5, Day 9 ([1]; 10 mg qd, n = 8, after OGTT): 655 (144) mg h/dL
- Mean (SD) glucose AUEC1–5, Day 9 ([1]; 25 mg qd, after OGTT): 679 (109) mg h/dL
- Glucose AUEC1–5, change from baseline to day 9 ([1]; 25 mg qd, after OGTT): 23.0%
- Mean (SD) glucose AUEC1–5, Day 9 ([1]; 100 mg qd, after OGTT): 817 (126) mg h/dL
- Glucose AUEC1–5, change from baseline to day 9 ([1]; 100 mg qd, after OGTT): 22.9%
- Selectivity for SGLT2 over SGLT1 (SGLT1): > 2,500 fold
- Accumulation at steady state ([2]; 2.5–100 mg qd): up to 23%
- half-life ([2]; human, plasma, oral, Mean t 1/2 at steady state, day 9, range over 2.5–100 mg qd): 10.3 to 18.8 h
- Tmax ([2]; human, plasma, po): 1.5 to 3 h
- Steady state reached by ([2]; repeated once-daily dosing, trough concentrations days 5–8): ≤ 5 days
- Amount of glucose excreted in the urine over 24 h (Ae0–24) ([3]; 2.5 mg single dose, OGTT conditions): 46.3 g
- Increase in UGE with fourfold dose increase from 2.5 to 10 mg ([3]; single dose): more than a twofold increase
- Increase in UGE with fourfold dose increase from 25 to 100 mg ([3]; single dose): ~1.2 fold
- Calcium, mean (SD), last value on treatment ([4]; 2.5 mg qd): 2.3 (0.1) mmol/l
- HDL-cholesterol, mean (SD), last value on treatment ([4]; 2.5 mg qd): 16 (18) mg/dL
- Potassium, mean (SD), last value on treatment ([4]; 2.5 mg qd): 4.2 (0.3) mmol/l
- Sodium, mean (SD), last value on treatment ([4]; 2.5 mg qd): 140 (2) mmol/l
- Total cholesterol, mean (SD), last value on treatment ([4]; 2.5 mg qd): 175 (11) mg/dL
- Triglycerides, mean (SD), last value on treatment ([4]; 2.5 mg qd): 171 (65) mg/dL
- HDL-cholesterol, mean (SD), last value on treatment ([4]; 10 mg qd, N = 8): 31 (18) mg/dL
- Calcium, mean (SD), last value on treatment ([4]; 10 mg qd): 2.3 (0.1) mmol/l
- Potassium, mean (SD), last value on treatment ([4]; 10 mg qd): 4.4 (0.3) mmol/l
- Sodium, mean (SD), last value on treatment ([4]; 10 mg qd): 140 (1) mmol/l
- Total cholesterol, mean (SD), last value on treatment ([4]; 10 mg qd): 171 (25) mg/dL
- Triglycerides, mean (SD), last value on treatment ([4]; 10 mg qd): 114 (42) mg/dL
- Calcium, mean (SD), last value on treatment ([4]; 25 mg qd): 2.3 (0.1) mmol/l
- HDL-cholesterol, mean (SD), last value on treatment ([4]; 25 mg qd): 41 (17) mg/dL
- Potassium, mean (SD), last value on treatment ([4]; 25 mg qd): 4.1 (0.3) mmol/l
- Sodium, mean (SD), last value on treatment ([4]; 25 mg qd): 139 (2) mmol/l
- Total cholesterol, mean (SD), last value on treatment ([4]; 25 mg qd): 174 (13) mg/dL
- Triglycerides, mean (SD), last value on treatment ([4]; 25 mg qd): 89 (26) mg/dL
- Calcium, mean (SD), last value on treatment ([4]; 100 mg qd): 2.3 (0.1) mmol/l
- HDL-cholesterol, mean (SD), last value on treatment ([4]; 100 mg qd): 37 (18) mg/dL
- Potassium, mean (SD), last value on treatment ([4]; 100 mg qd): 4.5 (0.3) mmol/l
- Sodium, mean (SD), last value on treatment ([4]; 100 mg qd): 139 (2) mmol/l
- Total cholesterol, mean (SD), last value on treatment ([4]; 100 mg qd): 174 (11) mg/dL
- Triglycerides, mean (SD), last value on treatment ([4]; 100 mg qd): 97 (27) mg/dL
- FPG lower than on day 1 [5]: at least 14%
- Diarrhea ([6]; 2.5 mg qd): 2 (22.2) n (%)
- Headache ([6]; 2.5 mg qd): 0 n (%)
- Hypoglycemia ([6]; 2.5 mg qd): 0 n (%)
- Patients with any AE ([6]; 2.5 mg qd): 6 (66.7) n (%)
- Pruritus ([6]; 2.5 mg qd): 1 (11.1) n (%)
- Diarrhea ([6]; 10 mg qd): 0 n (%)
- Headache ([6]; 10 mg qd): 1 (11.1) n (%)
- Hypoglycemia ([6]; 10 mg qd): 2 (22.2) n (%)
- Patients with any AE ([6]; 10 mg qd): 5 (55.6) n (%)
- Pruritus ([6]; 10 mg qd): 0 n (%)
- Diarrhea ([6]; 25 mg qd): 0 n (%)
- Headache ([6]; 25 mg qd): 2 (22.2) n (%)
- Hypoglycemia ([6]; 25 mg qd): 1 (11.1) n (%)
- Patients with any AE ([6]; 25 mg qd): 5 (55.6) n (%)
- Pruritus ([6]; 25 mg qd): 1 (11.1) n (%)
- Diarrhea ([6]; 100 mg qd): 0 n (%)
- Headache ([6]; 100 mg qd): 0 n (%)
- Hypoglycemia ([6]; 100 mg qd): 0 n (%)
- Patients with any AE ([6]; 100 mg qd): 3 (33.3) n (%)
- Pruritus ([6]; 100 mg qd): 0 n (%)
- Frequency of AEs ([6]; all patients receiving empagliflozin): 52.8%
- Patients with hypoglycemic events (blood glucose <3.5 mmol/L) ([6]; all within 5 h of OGTT administration, moderate intensity): Three
- Patients with AE leading to discontinuation of study treatment ([6]; cellulitis, moderate intensity, not believed related to study medication): 1 patient
- Tolerability ([6]; multiple once-daily oral doses 2.5–100 mg): well tolerated
- Fatalities or serious AEs ([6]; treatment period): no fatalities or serious AEs
- Urinary tract or genital tract infections ([6]; treatment period): No urinary tract or genital tract infections were reported
- pIC50 (SE), inhibition of SGLT2 (SGLT2): 8.5
- IC50 (SGLT2; read-out: IC50, inhibition of SGLT2): 3.1 nM
- Mean MDG (SD), Day 8 ([7]; 2.5 mg qd, without OGTT): 134 (42.7) mg/dL
- Mean MDG change from baseline to day 8, difference to placebo ([7]; 2.5 mg qd, without OGTT): −15.5, p < 0.05 mg/dL
- Mean MDG, mean (least squares) change from baseline to day 8 ([7]; 2.5 mg qd, without OGTT): -29.0 mg/dL
- Mean MDG (SD), Day 8 ([7]; 10 mg qd, n = 8, without OGTT): 124 (18.9) mg/dL
- Mean MDG change from baseline to day 8, difference to placebo ([7]; 10 mg qd, without OGTT): −23.5, p < 0.01 mg/dL
- Mean MDG, mean (least squares) change from baseline to day 8 ([7]; 10 mg qd, without OGTT): -37.0 mg/dL
- Mean MDG (SD), Day 8 ([7]; 25 mg qd, without OGTT): 133 (36.2) mg/dL
- Mean MDG change from baseline to day 8, difference to placebo ([7]; 25 mg qd, without OGTT): −15.0, p = 0.052 mg/dL
- Mean MDG, mean (least squares) change from baseline to day 8 ([7]; 25 mg qd, without OGTT): -28.5 mg/dL
- Mean MDG (SD), Day 8 ([7]; 100 mg qd, without OGTT): 154 (17.9) mg/dL
- Mean MDG change from baseline to day 8, difference to placebo ([7]; 100 mg qd, without OGTT): −10.6, p = 0.168 mg/dL
- Mean MDG, mean (least squares) change from baseline to day 8 ([7]; 100 mg qd, without OGTT): -24.1 mg/dL
